Molecules are shown by their SMILES.

In data set [1] the test system is Escherichia coli. Briefly: Growth inhibition of Escherichia coli DH10B harboring pBC SK(+)-L1 at 1024 ug/ml after 12 hrs macrodilution broth method. The arrangement: species or system K-12 substr. DH10B. The essentials:
(§1)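 Cefazolin MIC determined for E. coli DH10B carrying pBC SK(+)-L1 and for E. coli not expressing L1, with and without compound.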

A short description of data set [2]: Inhibition of L1 (unknown origin) expressed in Escherichia coli BL21(DE3) at 100 uM using cefazolin as substrate preincubated for 3 to 60 mins followed by substrate addition by UV-Visible spectrophotometric method relative to control. The settings on record: TDE = time-dependent effect. The essentials:
(§2)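 Purified enzyme preincubated with 100 μM inhibitor in its enzyme-specific buffer, then substrate added: 50 μM cefazolin for IMP-1 and L1, 40 μM imipenem for ImiS. Hydrolysis followed by UV-vis spectrophotometry. Preincubation times of 3–60 min were tested. % inhibition = activity without inhibitor (100%) minus residual activity.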

The test system of data set [3] is Escherichia coli. Briefly: Growth inhibition of Escherichia coli DH10B at 1024 ug/ml after 12 hrs macrodilution broth method. Further details: species or system K-12 substr. DH10B. A digest of the protocol: as §1
The nature of data set [4]: Inhibition of ImiS (unknown origin) expressed in Escherichia coli BL21(DE3) at 100 uM using imipenem as substrate preincubated for 3 to 60 mins followed by substrate addition by UV-Visible spectrophotometric method relative to control. The settings on record: TDE = time-dependent effect. A digest of the protocol:
as §2

Data set [5] can be described thus: Inhibition of ImiS (unknown origin) expressed in Escherichia coli BL21(DE3) at 100 uM using imipenem as substrate preincubated for 30 mins followed by substrate addition by UV-Visible spectrophotometric method relative to control. A digest of the protocol: as §2
Data set [6] can be described thus: Inhibition of L1 (unknown origin) expressed in Escherichia coli DH10B harboring pBC SK(+)-L1 assessed as potentiation of cefazolin-induced antibacterial activity by measuring cefazolin MIC at 1024 ug/ml after 12 hrs macrodilution broth method. The essentials: (§3)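 Cefazolin MICs were read for E. coli DH10B carrying pBC SK(+)-L1 across a series of inhibitor concentrations. Cefazolin alone (no inhibitor) on the same strain served as the reference MIC. E. coli not expressing L1 was tested alongside as the susceptible comparator.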

A short description of data set [7]: Inhibition of IMP1 (unknown origin) expressed in Escherichia coli BL21(DE3) at 100 uM using cefazolin as substrate preincubated for 3 to 60 mins followed by substrate addition by UV-Visible spectrophotometric method. The settings on record: TDE = time-dependent effect. The essentials:
as §2

A short description of data set [8]: Inhibition of L1 (unknown origin) expressed in Escherichia coli BL21(DE3) using cefazolin as substrate preincubated for 30 mins followed by substrate addition by UV-Visible spectrophotometric method. A digest of the protocol: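 L1 IC50 measured in 30 mM Tris, pH 8.5, with cefazolin as substrate and inhibitor at 0.1–20 μM. Run in triplicate; mean ± SD reported.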

Data set [9] is described as follows: Inhibition of IMP1 (unknown origin) expressed in Escherichia coli BL21(DE3) at 100 uM using cefazolin as substrate preincubated for 30 mins followed by substrate addition by UV-Visible spectrophotometric method relative to control. A digest of the protocol:
as §2

A short description of data set [10]: Inhibition of L1 (unknown origin) expressed in Escherichia coli BL21(DE3) at 100 uM using cefazolin as substrate preincubated for 30 mins followed by substrate addition by UV-Visible spectrophotometric method relative to control. The essentials: as §2
Data set [11] deals with L929. Put plainly: Cytotoxicity against mouse L929 cells assessed as reduction in cell viability up to 400 uM after 48 hrs by CCK assay. In kind it is cell-based. The settings on record: l929, 48 h. The essentials: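 L-929 mouse fibroblasts exposed to compound at 12.5, 25, 50, 100, 200 and 400 μM working concentrations; cell viability measured.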
Data set [12] in a line: Inhibition of L1 (unknown origin) expressed in Escherichia coli DH10B harboring pBC SK(+)-L1 assessed as potentiation of cefazolin-induced antibacterial activity by measuring cefazolin MIC at 128 ug/ml after 12 hrs macrodilution broth method. A digest of the protocol:
as §3

Data set [13] can be described thus: Inhibition of L1 (unknown origin) expressed in Escherichia coli DH10B harboring pBC SK(+)-L1 assessed as potentiation of cefazolin-induced antibacterial activity by measuring cefazolin MIC at 16 ug/ml after 12 hrs macrodilution broth method. A digest of the protocol: as §3
A short description of data set [14]: Inhibition of L1 (unknown origin) expressed in Escherichia coli DH10B harboring pBC SK(+)-L1 assessed as potentiation of cefazolin-induced antibacterial activity by measuring cefazolin MIC at 8 ug/ml after 12 hrs macrodilution broth method. A digest of the protocol:
as §3

Data set [15] is described as follows: Inhibition of L1 (unknown origin) expressed in Escherichia coli DH10B harboring pBC SK(+)-L1 assessed as potentiation of cefazolin-induced antibacterial activity by measuring cefazolin MIC at 4 ug/ml after 12 hrs macrodilution broth method. The essentials:
as §3

A short description of data set [16]: Inhibition of L1 (unknown origin) expressed in Escherichia coli DH10B harboring pBC SK(+)-L1 assessed as potentiation of cefazolin-induced antibacterial activity by measuring cefazolin MIC at 256 ug/ml after 12 hrs macrodilution broth method. The essentials: as §3
Data set [17] is described as follows: Inhibition of L1 (unknown origin) expressed in Escherichia coli DH10B harboring pBC SK(+)-L1 assessed as potentiation of cefazolin-induced antibacterial activity by measuring cefazolin MIC at 512 ug/ml after 12 hrs macrodilution broth method. The essentials: as §3
Data set [18] is described as follows: Inhibition of L1 (unknown origin) expressed in Escherichia coli DH10B harboring pBC SK(+)-L1 assessed as potentiation of cefazolin-induced antibacterial activity by measuring cefazolin MIC at 32 ug/ml after 12 hrs macrodilution broth method. A digest of the protocol: as §3
Data set [19] in a line: Inhibition of L1 (unknown origin) expressed in Escherichia coli DH10B harboring pBC SK(+)-L1 assessed as potentiation of cefazolin-induced antibacterial activity by measuring cefazolin MIC at 64 ug/ml after 12 hrs macrodilution broth method. The essentials:
as §3

Data set [20] is described as follows: Inhibition of L1 (unknown origin) expressed in Escherichia coli DH10B harboring pBC SK(+)-L1 assessed as potentiation of cefazolin-induced antibacterial activity by measuring fold reduction in cefazolin MIC at 1024 ug/ml after 12 hrs macrodilution broth method relative to cefazolin alone. The essentials:
as §3

As for `O=C([O-])CSCC(=O)Nc1ccccc1.[K+]`, the “growth inhibition (GI)” value in data set [1] and in data set [3] was “Non-Toxic” throughout. Moreover, the inhibition (in general, the change of the read-out against control, counted positive when it falls) in data set [2] was “Tde”; in [4], “Tde”; in data set [5], 18%; in data set [7], “Tde”; in data set [9] it was 43%; in data set [10] it was 92%. Also, the MIC in [6] was 16 mg/L. In addition, in [8], the half-maximal inhibitory concentration (IC50) (usually the concentration needed to halve the response being measured) came out at 0.98 µM. For the same compound, the Activity result in data set [11] was “Non-Toxic”.
With `CC(C)CNC(=O)CSCC(=O)[O-].[K+]`, the “growth inhibition (GI)” value in data set [1] and in [3] was “Non-Toxic” in each case. For the same compound, the inhibition result is “Tde” in data set [2]; “Tde” in data set [4]; 23% in [5]; “Tde” in data set [7]; 59% in [9]; 78% in data set [10]. Moreover, the MIC in [6] worked out at 16 mg/L. In [8], this compound came in with an IC50 of 3.81 µM.
In the case of `O=C([O-])CSCC(=O)Nc1ccc([N+](=O)[O-])cc1.[K+]`, the “growth inhibition (GI)” value in data set [1] and in data set [3] was “Non-Toxic” in each case. Further, the inhibition result is “Tde” in data set [2]; “Tde” in data set [4]; 85% in [5]; “Tde” in [7]; 45% in data set [9]; 71% in [10]. The MIC in [12] came to 8 mg/L; in data set [6], 2 mg/L; in [13], 16 mg/L; in data set [14], 16 mg/L; in [15], 16 mg/L; in data set [16], 8 mg/L. Also, the MIC in [17] came to 8 mg/L; in data set [18] it was 16 mg/L; in data set [19], 16 mg/L. In data set [8], the concentration for half-maximal inhibition (IC50) is above 20 µM. For the same compound, the fold change (FC) in data set [20] amounted to 8.
On to `CC(C)(C)NC(=O)CSCC(=O)[O-].[K+]`, for which the “growth inhibition (GI)” value in [1] and in [3] was “Non-Toxic” in each case. Besides, the inhibition entry in [2] was “Tde”; in data set [4], “Tde”; in [5] it was 21%; in data set [7], “Tde”; in [9], 69%; in data set [10], 91%. Also, the MIC in data set [6] was found to be 16 mg/L. Moreover, the IC50 in data set [8] was determined as 0.75 µM. For the same compound, the Activity entry in [11] is on record as “Non-Toxic”.
As to `O=C([O-])CSCC(=O)Nc1ccccc1O.[K+]`, the “growth inhibition (GI)” value in [1] and in [3] was “Non-Toxic” in each case. The inhibition result was “Tde” in [2]; “Tde” in data set [4]; 74% in data set [5]; “Tde” in data set [7]; 40% in [9]; 95% in data set [10]. For the same compound, the MIC in [6] is 8 mg/L. For the same compound, in data set [8], the IC50 was 0.58 µM.
In the case of `O=C([O-])CSCC(=O)Nc1ccc(C(=O)O)cc1.[K+]`, the “growth inhibition (GI)” value in data set [1] and in data set [3] was “Non-Toxic” throughout. Also, the inhibition entry was “Tde” in data set [2]; “Tde” in data set [4]; 87% in data set [5]; “Tde” in [7]; 71% in data set [9]; 75% in data set [10]. Besides, in [6], the MIC turned out to be 16 mg/L. In [8], this compound came in with an IC50 of 7.5 µM.
`CCCCNC(=O)CSCC(=O)[O-].[K+]`: the “growth inhibition (GI)” value in [1] and in data set [3] was “Non-Toxic” each time. Moreover, the inhibition entry in data set [2] was “Tde”; in data set [4] it was “Tde”; in [5], 20%; in data set [7], “Tde”; in data set [9], 55%; in data set [10], 89%. In addition, in data set [6], the MIC was found to be 16 mg/L. In addition, the concentration for half-maximal inhibition (IC50) in data set [8] was determined as 1.23 µM.
On to `O=C([O-])CSCC(=O)Nc1ccccc1[N+](=O)[O-].[K+]`, for which the “growth inhibition (GI)” value in data set [1] and in data set [3] was “Non-Toxic” throughout. Besides, the inhibition entry in data set [2] is “Tde”; in data set [4], “Tde”; in [5], 21%; in data set [7], “Tde”; in [9], 44%; in data set [10] it was 77%. The MIC in data set [6] is 16 mg/L. The compound also displayed an IC50 in [8] of 4.21 µM. For the same compound, the Activity entry in [11] is reported as “Non-Toxic”.
Turning to `O=C([O-])CSCC(=O)Nc1ccc(Cl)cc1.[K+]`, the “growth inhibition (GI)” value in [1] and in data set [3] was “Non-Toxic” each time. Moreover, the inhibition result was “Tde” in data set [2]; “Tde” in data set [4]; 25% in data set [5]; “Tde” in data set [7]; 48% in data set [9]; 73% in [10]. The MIC in data set [6] turned out to be 16 mg/L. Also, the IC50 in data set [8] turned out to be 20 µM.
Regarding `CCCCc1ccc(NC(=O)CSCC(=O)[O-])cc1.[K+]`, the “growth inhibition (GI)” value in data set [1] and in data set [3] was “Non-Toxic” throughout. Besides, the inhibition entry in [2] was “Tde”; in data set [4], “Tde”; in data set [5], 29%; in data set [7], “Tde”; in data set [9], 64%; in data set [10], 97%. Besides, the MIC in [12] is 16 mg/L; in data set [6], 2 mg/L; in data set [13], 16 mg/L; in data set [14], 16 mg/L; in [15] it was 16 mg/L; in [16], 8 mg/L. Moreover, the MIC in data set [17] was determined as 8 mg/L; in data set [18], 16 mg/L; in data set [19] it was 16 mg/L. Further, in data set [8], the IC50 was found to be 0.43 µM. For the same compound, in data set [20], the fold change (FC) came out at 8.
In the case of `O=C([O-])CSCC(=O)NCc1ccccc1.[K+]`, the “growth inhibition (GI)” value in [1] and in data set [3] was “Non-Toxic” in each case. For the same compound, the inhibition entry is “Tde” in data set [2]; “Tde” in data set [4]; 21% in [5]; “Tde” in data set [7]; 51% in [9]; 97% in [10]. Moreover, in data set [6], the MIC is 16 mg/L. The same compound displayed an IC50 in data set [8] of 0.46 µM.
Take `Cc1ccccc1NC(=O)CSCC(=O)[O-].[K+]`: the “growth inhibition (GI)” value in data set [1] and in [3] was “Non-Toxic” throughout. Further, the inhibition result is “Tde” in [2]; “Tde” in [4]; 24% in [5]; “Tde” in data set [7]; 50% in data set [9]; 95% in data set [10]. Moreover, the MIC in data set [6] turned out to be 16 mg/L. In data set [8], this compound showed an IC50 of 0.46 µM.

For the origin of these results see ChEMBL document CHEMBL3994675, “Carbamylmethyl Mercaptoacetate Thioether: A Novel Scaffold for the Development of L1 Metallo-β-lactamase Inhibitors” (ACS Med Chem Lett, 2017).
